High-throughput results (PubChem BioAssay)
VLA-4 inh = inhibition in a human VLA-4 binding assay. P13612. VLA-4 expressing cells, ligand binding flow cytometry. inhibition, % (about 7 µM as worked out from the volumes in the protocol). 330,000 compounds, 0.2% hits. AID 2557; in the data active means inhibition above about 50%
CHT inh = human CHT choline transport inhibition | Q9GZV3 | CHT-expressing cells, membrane potential dye, choline response; hits give low values | B-score at 10 µM | 310,000 compounds, 0.86% hits;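 active means B-score over 3 SD under the library average, and starting fluorescence ratio not unusually high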;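 further: choline stimulus applied at its EC90 after an EC20 pre-addition; B-score computed on integrated fluorescence ratio after choline addition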
Target sequence (Q9GZV3 whole entry, looked up): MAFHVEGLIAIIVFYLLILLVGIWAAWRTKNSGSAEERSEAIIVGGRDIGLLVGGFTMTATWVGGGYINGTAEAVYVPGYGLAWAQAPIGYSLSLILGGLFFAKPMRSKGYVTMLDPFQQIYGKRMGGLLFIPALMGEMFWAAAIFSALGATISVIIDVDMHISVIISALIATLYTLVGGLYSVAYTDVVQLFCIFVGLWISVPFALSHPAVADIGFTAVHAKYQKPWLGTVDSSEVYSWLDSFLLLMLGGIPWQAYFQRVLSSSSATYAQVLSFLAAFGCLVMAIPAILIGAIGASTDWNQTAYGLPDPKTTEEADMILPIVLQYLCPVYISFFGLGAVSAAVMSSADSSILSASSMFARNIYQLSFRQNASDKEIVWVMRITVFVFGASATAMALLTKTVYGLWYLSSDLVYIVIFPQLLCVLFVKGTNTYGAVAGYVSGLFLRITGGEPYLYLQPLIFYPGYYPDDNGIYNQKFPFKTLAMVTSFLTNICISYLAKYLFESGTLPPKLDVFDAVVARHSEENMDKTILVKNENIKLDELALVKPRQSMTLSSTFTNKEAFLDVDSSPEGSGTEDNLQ
T cell modulator = T cell immune modulators affecting CD8 T cell-vesicle binding | 330,000 compounds, 0.068% hits | response (vesicle binding), % at 7 µM | 2C CD8+ T cell-vesicle binding, flow cytometry; hits give low values | AID 2052;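 active means response, share of CD8 T cells binding vesicles, and their 90th percentile fluorescence all below set limits, cut at about 80% in these data, passing the limit was not always enough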;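 further: values below 100% mean blocked vesicle binding to the CD8+ T cells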
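Incubation: binding step 1.5 h, 37 °C, antibody labelling 20 min, ice; system: murine 2C transgenic CD8+ T lymphocytes; technique: cytometric PE anti-B7-1 and Alexa647 anti-CD8 signals after 1% paraformaldehyde fixation; also added: QL9-charged Drosophila Ld/ICAM-1/B7-1 vesicles; control set: naked versus QL9-loaded vesicles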
CHT PAM = human CHT allosteric activation; Q9GZV3; 310,000 compounds, 0.49% hits; CHT-expressing cells, membrane potential dye, choline EC20; hits give high values; LV-AA mutant CHT in HEK293 cells; AID 488977; B-score at 10 µM;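 active means initial fluorescence not abnormally high and integrated response B-score, plate-corrected, over 3 SD above library mean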
CHT block conf = confirmation of human choline transporter CHT inhibitors; shares compounds with CHT inh; CHT-expressing cells, choline membrane potential dye; LV-to-AA substituted CHT, HEK293 cells; CHT activity remaining % of control (hits give low values), % at 10 µM; 2,400 compounds, 70% hits; AID 493221;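 active means choline transporter activity left, mean of duplicates at 10 µM, below buffer-only control mean minus 3 SD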;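 further: depolarization triggered by choline at its EC90 following an EC20 pre-addition; 0% = hemicholinium-3 full block and 100% = buffer-only control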
HEK293 CHT ctr = activity in parental HEK293 cells lacking CHT; shares compounds with CHT inh; membrane potential dye, choline response; active = decrease or increase beyond buffer ±3SD; membrane potential ratio readout (active if shifted either direction beyond buffer ±3SD; no single direction) at 10 µM; 2,400 compounds, 4% hits; AID 493222;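 further: parental cells lack the transporter so any hit is non-specific; ratio is peak minus trough fluorescence over baseline after EC90 choline challenge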
An asterisk follows results filed as active; i = inactive; · = no result given. This is a sample that favours compounds with a hit; in the whole collection about 1.5% have one here.

SMILES	VLA-4 inh	CHT inh	T cell modulator	CHT PAM	CHT block conf	HEK293 CHT ctr
CCc1ccccc1NC(=O)C1CC(c2ccc(OC)cc2)=NO1 (centres undefined)	3	-6.3*	27	i	48%*	i
COC(=O)C1=C(C)N(Cc2ccccc2)C(=NCc2ccc(OC)cc2)N[C@H]1c1ccccc1	-13	·	324	·	·	·
O=C(NC1CCCCC1)N(Cc1ccccc1)Cc1ccco1	4	-5.6*	139	i	70%*	i
O=c1cc(-c2ccccc2)c2c(O)cc(O)cc2o1	-4	-5*	219	i	50%*	i
CCN(CC)CCCn1c2c(c(SCC(=O)Nc3ccc(OC(F)(F)F)cc3)nc1=O)CCC2	15	-12*	224	i	38%*	i
O=C1C(Cl)=C(Nc2ccccc2)C(=O)c2ccccc21	36	i	548	i	·	·
O=S(=O)(Nc1nc2ccccc2s1)c1ccc(Cl)nc1	9	i	223	i	67%*	i
O=C1OC[C@H](Cc2ccc3c(c2)OCO3)/C1=C\c1ccc2c(c1)OCO2	28	i	289	i	·	·
CCCCNC(=S)NC(=O)c1ccc([N+](=O)[O-])cc1	9	i	150	i	·	·
O=C(c1nn(-c2ccccc2)c(=O)c2ccccc12)N1CCN(c2ccccn2)CC1	11	-6*	214	i	i	i
CC1=NN(c2ccccc2)C(=O)/C1=C/c1c(O)n(-c2ccc(F)cc2)[nH]c1=O	-2	-5.9*	441	i	54%*	i
O=C(Nc1ccccc1C(=O)NCCCn1ccnc1)c1ccccc1	-11	-10*	603	i	13%*	i
Cc1cccc(NC(=O)/C(=C\c2ccco2)NC(=O)c2cccs2)c1	-7	i	738	i	·	·
Cc1ccc(S(=O)(=O)N2CCCCC2)cc1NC(=O)Cn1ncc(Cl)c(Cl)c1=O	22	·	366	·	·	·
CCn1c(SCC(=O)N2CCCc3ccccc32)nc2ccccc2c1=O	11	-6.1*	144	i	i	i
CCCCCCN1CC(=O)N2Cc3[nH]c4ccccc4c3C[C@H]2C1=O	2	i	141	i	·	·
Cc1ccc(Nc2nc(CSc3nnc(-c4ccc(F)cc4)n3C)cs2)cc1	2	-6*	255	i	48%*	i
COCCN1Cc2cccc(C(=O)NCC3CCN(CC(C)C)C3)c2C1=O (centres undefined)	-3	i	490	i	·	·
Cc1ccc(C(=O)NCC(=O)OCCCOC(=O)CNC(=O)c2ccc(C)c(C)c2)cc1C	45	·	394	·	·	·
CCOC(=O)C1CCN(S(=O)(=O)c2ccc3oc(=O)ccc3c2)CC1	-4	i	184	i	·	·
O=C(C1CCN(CCCc2ccccc2)CC1)N(CCc1ccccc1)Cc1ccccc1	-19	-8.2*	200	i	23%*	3.5*
Cc1ccc(NC(=O)CSC2=NCCN2)cc1	8	i	581	i	·	·
Cc1c(NC(=S)NC(=O)c2ccc(COc3ccccc3)cc2)cccc1C(=O)O	10	-6.3*	483	i	i	i
COc1ccc(/C=C/C(=O)Oc2cc(O)cc(O)c2)cc1	5	-6.6*	153	i	i	i
CCC(C(=O)Nc1ccc(OC)c(Cl)c1)c1ccccc1 (centres undefined)	8	-6.6*	0	i	i	i
SMILES	VLA-4 inh	CHT inh	T cell modulator	CHT PAM	CHT block conf	HEK293 CHT ctr
COc1ccccc1/C=C/C(=O)OCC(=O)NC(=O)NC1CCCC1	-1	·	755	·	·	·
O=C(CCl)N(c1ccccc1)c1c[nH]c2ccccc12	6	i	436	i	·	·
COC(=O)c1sc(NC(=S)NNC(=O)c2c(Br)c(C)nn2C)c(C(=O)OC)c1C	13	-5.6*	264	i	i	i
COc1ccccc1C(=O)NC(C)c1cccc2ccccc12 (centres undefined)	-2	-5.7*	422	i	54%*	i
O=C(c1ccco1)N1CCC(c2nc(-c3ccccc3Cl)no2)CC1	2	-5.7*	317	i	i	i
CCN(CC)S(=O)(=O)c1ccc(Cl)c(C(=O)N2CCc3ccccc32)c1	4	i	290	i	·	·
